C2C12 statin: protects C2C12 myotubes from simvastatin toxicity; 330,000 compounds, 0.78% hits; AID 602340; ATP luminescence, 48 h; scaled: DMSO 0, geranylgeraniol control 100; rescue of ATP level, % at 7.49 µM;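 active = mean ATP rescue above about 67%, or every replicate alone reaching that limit, limit read from the data, passing the limit was not always enough; inconclusive = no clear call, values can overlap the other calls; inactive = mean under the limit and some replicate under it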;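 note: myotubes were challenged with 10 µM simvastatin during compound exposure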
FN deposition inh: fibronectin deposition inhibition | AH1F fibroblasts, Alexa488-fibronectin deposition fluorescence, overnight | inhibition, % at 12.6 µM | 350,000 compounds, 0.086% hits;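 active = mean inhibition across replicates of 30% or more, regardless of how many single replicates reach that level; inconclusive = mean under 30% yet at least half of replicates reach 30%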;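 note: positive control wells lacked labelled fibronectin entirely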
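Assay system: AH1F fibroblast monolayer, labelled fibronectin deposition. Amount: 10000 cells per well. Also added: labelled fibronectin 24 nM. Compound: single-point pinned compound. Incubation: cell attachment 1 h, compound and FN exposure overnight. Detection: fluorescence after three HBSS washes, excitation 485 nm, emission 525 nm. Read-out: inhibition of fibronectin deposition signal.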
FGF22 binding: binders of recombinant human FGF22 by thermal shift; Q9HCT0; SYPRO orange fluorescence; percent of sucrose octasulfate shift, DMSO zero; activity (Tm shift, normalised), % at 9.99 µM; 340,000 compounds, 1.5% hits; AID 651658;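 active = mean Tm shift, scaled 0 neutral to 100 positive control, at about 1.3% or above, every replicate too, limit read from the data; inconclusive = no clear call, values can overlap the other calls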
Target sequence (Q9HCT0 whole entry, looked up): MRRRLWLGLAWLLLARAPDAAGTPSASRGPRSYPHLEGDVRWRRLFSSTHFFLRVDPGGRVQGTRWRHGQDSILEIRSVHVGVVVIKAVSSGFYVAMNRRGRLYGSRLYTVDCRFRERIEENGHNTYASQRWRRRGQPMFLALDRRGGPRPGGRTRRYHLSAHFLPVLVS
E-sel inducer: induces E-selectin expression in human endothelial cells. P16581. 260,000 compounds, 0.37% hits. AID 686992. HUVEC E-selectin immunofluorescence imaging; normalized: neutral wells 0, TNF-alpha wells 100. activation, % at 7.58 µM;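 active = mean E-selectin-positive cell signal at least 10% of the positive control, reached in at least 60% of replicates, without over 20% cell loss; inconclusive = no rule given, readout overlaps actives, possibly toxicity-flagged; inactive = the rest, including those meeting only one limit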
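assay system = HUVEC, human umbilical vein endothelial cells | input = 3,000 HUVEC seeded per well | medium = EGM-2 growth medium on 0.1% gelatin-coated wells | dosing = one compound dose added by pin transfer | signal = immunofluorescence imaging | read-out basis = % PE-positive cells | control set = TNF-alpha, DMSO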
rRNA inh HTS: inhibits bacterial ribosomal RNA function over humanized ribosomes. AID 720706. 350,000 compounds, 1.6% hits. GFP signal change (wild-type ribosome), % (concentration not given with the values). E. coli WT GFP vs humanized-ribosome RFP mutants, fluorescence, 24 h; active compounds read low; DMSO median 0, no signal -100;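 active = significant combined selectivity score with lowered wild-type GFP, culture density cut under 30%, mutant RFP and density less affected; inactive = any of these conditions unmet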
SIRT5 inh: inhibitors of human sirtuin-5 desuccinylase | Q9NXA8 | Purified SirT5, succinyl-peptide AMC, trypsin-coupled fluorescence | inhibition, % at 15 µM | 330,000 compounds, 1.1% hits | AID 652115; in the data active = inhibition above about 15%; inconclusive = no clear call, values can overlap the other calls
Target sequence (Q9NXA8 whole entry, looked up): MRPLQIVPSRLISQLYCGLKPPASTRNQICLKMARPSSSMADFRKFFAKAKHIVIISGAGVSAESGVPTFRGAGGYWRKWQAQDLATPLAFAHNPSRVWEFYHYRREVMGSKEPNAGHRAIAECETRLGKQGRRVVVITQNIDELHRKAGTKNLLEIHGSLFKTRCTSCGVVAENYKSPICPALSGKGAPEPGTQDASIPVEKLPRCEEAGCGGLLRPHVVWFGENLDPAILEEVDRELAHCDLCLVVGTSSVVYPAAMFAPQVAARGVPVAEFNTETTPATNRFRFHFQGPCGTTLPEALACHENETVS
AID977621: growth inhibition of wild-type GFP E. coli, dose response, H69 mutant RFP, cherry-pick; shares compounds with rRNA inh HTS; E. coli wild-type GFP strain growth, fluorescence, 24 h; activity change, negative = inhibition at 50 µM; 1,900 tested, under 10 active;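 active = Wild-type ribosome reporter drop at least double the humanized mutant ribosome reporter drop, growth loss under a set limit; inconclusive = no clear call, values can overlap the other calls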;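 note: wild-type GFP and H69 mutant RFP strains grown together 50/50 in each well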
AID977628: growth of wild-type and h24-humanized E. coli strains – h24 mutant RFP vs wild-type GFP, cherry-pick, dose response | shares compounds with rRNA inh HTS | E. coli WT GFP strain growth, fluorescence, 24 h | activity change, negative = inhibition at 50 µM | 1,900 tested, under 10 active | AID 977628;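 active = compound lowering the normal-ribosome reporter at least twice as much as the humanized-ribosome reporter, growth loss under a set limit; inconclusive = no clear call, values can overlap the other calls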;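 note: wild-type GFP and h24 humanized RFP strains co-cultured 1 to 1 per well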
* hit, by the source's call. Sampled rows, rich in hits. Any-hit rate of the full collection: about 4%.

Screening Cc1cc(C(=O)Nc2ccc3ccccc3c2)c(C)o1 returned C2C12 statin 10, FN deposition inh 4, FGF22 binding 0, rRNA inh HTS -22*, SIRT5 inh 2, AID977621 -9.3 and AID977628 -7.1.
Screening O=C(C[C@@H]1CC[C@H]2[C@@H](COC[C@@H](O)CN2C(=O)Nc2cccc(Cl)c2)O1)NCC1CCCCC1 returned C2C12 statin -9, FN deposition inh -16, FGF22 binding 0, E-sel inducer 0, rRNA inh HTS -55 and SIRT5 inh 2.
Screening C[C@@H]1CN(C)C(=O)c2cccnc2O[C@H]1CN(C)C returned FN deposition inh 3 and rRNA inh HTS 6.
`COC(=O)c1ccc(C(=O)Nc2ccc3nc(-c4ccncc4)[nH]c3c2)cc1` gave C2C12 statin 1, FN deposition inh 0, FGF22 binding 0, E-sel inducer 0, rRNA inh HTS -28*, SIRT5 inh -2, AID977621 -3.4 and AID977628 -3.2.
CCOc1ccc2[nH]c3c(NCCN(C)C)ncnc3c2c1 was read as C2C12 statin -10, FN deposition inh 11, FGF22 binding 0, E-sel inducer 1, rRNA inh HTS -13*, SIRT5 inh 0, AID977621 -2.4 and AID977628 inconclusive.
Screening CCOC(=O)Nc1ccc2nc3n(c(=O)c2c1)CCCCC3 returned FN deposition inh 5, FGF22 binding 0, E-sel inducer 4, rRNA inh HTS 9 and SIRT5 inh -4.
Cc1cc(F)ccc1-c1cc(C(=O)NCC2CCCCC2)[nH]n1 was read as C2C12 statin -11, FN deposition inh -10, FGF22 binding 0, E-sel inducer 1, rRNA inh HTS -36*, SIRT5 inh 1 and AID977628 inconclusive.
`N#Cc1nc(COc2cccc(Cl)c2)oc1N1CCCC1` gave C2C12 statin 0, FN deposition inh 3, FGF22 binding 0, E-sel inducer 0, rRNA inh HTS -33*, SIRT5 inh -7, AID977621 -9.6 and AID977628 -9.9.
For Cc1sc2nc(SC3CCOC3=O)n(Cc3ccccc3)c(=O)c2c1C (stereo not given) the results were FN deposition inh -8, FGF22 binding 0, rRNA inh HTS -24 and SIRT5 inh 0.
`Cc1noc(C)c1NC(=O)N(C)C[C@@H]1OCCCC[C@@H](C)Oc2ccc(NC(=O)Nc3ccc4c(c3)OCO4)cc2C(=O)N([C@H](C)CO)C[C@@H]1C` gave C2C12 statin -14, FGF22 binding 0, E-sel inducer 0, rRNA inh HTS 1 and SIRT5 inh -2.
Nc1cc([N+](=O)[O-])ccc1Nc1ccc(O)cc1 was read as C2C12 statin 17, FN deposition inh 1, FGF22 binding 0, E-sel inducer 0, rRNA inh HTS -24*, SIRT5 inh -1 and AID977628 inconclusive.
For CCCn1cc(S(=O)(=O)c2ccc(C)cc2)c(=O)c2cc(OC)ccc21 the results were C2C12 statin 5, FN deposition inh 5, FGF22 binding 0, rRNA inh HTS 2 and SIRT5 inh 1.
Screening CO[C@@H]1CN(C)C(=O)c2ccc(NC(=O)c3ccccc3)cc2OC[C@@H](C)N(C(C)=O)C[C@@H]1C returned FN deposition inh 14, FGF22 binding 0, E-sel inducer 0, rRNA inh HTS 0 and SIRT5 inh 2.
`C[C@@H]1CN(C)C(=O)Cc2cc(NS(C)(=O)=O)ccc2O[C@@H]1CN(C)C` gave FN deposition inh 2 and rRNA inh HTS 0.
Cc1cc(C)cc(N(C(=O)c2sc(C)nc2C)C(C(=O)NCc2ccco2)c2ccccc2)c1 (stereo not given) was read as C2C12 statin 6, FGF22 binding 0, rRNA inh HTS 4 and SIRT5 inh -2.
Cc1ccc(N2C(=S)NC3c4cc(Cl)ccc4OC2(C)C3C(=O)N(C)C)cc1 (stereo not given) was read as C2C12 statin 3, FGF22 binding 0, rRNA inh HTS -22*, SIRT5 inh 1, AID977621 -13 and AID977628 inconclusive.
Screening Cn1cc(CN2CCCC(C(=O)Nc3cccc(-c4cc5ccccc5[nH]4)c3)C2)cn1 (stereo not given) returned C2C12 statin -6, FN deposition inh -15, FGF22 binding 0, rRNA inh HTS -33*, SIRT5 inh -1, AID977621 1.4 and AID977628 -8.1.
`COc1ccc2c3c(n(C)c2c1)[C@@H](CO)N(C(=O)c1cccc(F)c1)CC31CCN(C(=O)c2cccc(F)c2)CC1` gave FGF22 binding 0, E-sel inducer 0 and rRNA inh HTS -6.
Screening C[C@H]1CCCCO[C@H](CN(C)Cc2ccccc2)[C@@H](C)CN([C@@H](C)CO)C(=O)c2cc(NS(=O)(=O)c3ccc(Cl)cc3)ccc2O1 returned FN deposition inh 4, rRNA inh HTS -9 and SIRT5 inh 2.
For CC(=O)c1c(N2CCOCC2)nc2ccc(Cl)cc2c1-c1ccccc1 the results were FN deposition inh -1, FGF22 binding 0, rRNA inh HTS -19*, SIRT5 inh 12 and AID977621 0.093.
`CC(C)(C)c1ccc(-c2noc(CCC(=O)NCc3ccco3)n2)cc1` gave FN deposition inh 3, FGF22 binding 0, E-sel inducer -1, rRNA inh HTS -24*, SIRT5 inh 1, AID977621 -5.1 and AID977628 inconclusive.
O=C(N/N=C/c1ccc(Cl)cc1)c1cc(-c2cccnc2)nc2ccccc12 was read as FN deposition inh -4, FGF22 binding 0, E-sel inducer 0, rRNA inh HTS 21 and SIRT5 inh -4.
Screening Cc1ccc(Cc2c(-c3ccc(C#N)cc3)nc3ccc(Br)cn23)cc1 returned C2C12 statin -5, FN deposition inh 1, FGF22 binding 0, rRNA inh HTS -28*, SIRT5 inh -6, AID977621 9 and AID977628 2.9.
CCS(=O)(=O)c1ccc(Sc2nncn2C)c([N+](=O)[O-])c1 was read as FGF22 binding 0, rRNA inh HTS 17 and SIRT5 inh 1.
COc1ccc(C(CC(=O)c2ccc(O)cc2)S(=O)(=O)c2ccc(C)cc2)cc1 (stereo not given) was read as C2C12 statin -13, FGF22 binding 0, rRNA inh HTS -24*, SIRT5 inh 5, AID977621 -0.51 and AID977628 -11.
